Values belong to the compound of their own block, whether it stands above or below them. Active and inactive are the calls of the source. The calls are words filed in the database; no cut-off is given here.
What was measured:
[1] = Metabolic stability in human plasma at 5 uM after 120 mins by UPLC-MS/MS analysis; assay type: ADME, cell-free; settings: read-out: Stability
Procedure, shortened: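 Compound at 5 µM in human plasma at 37°C, sampled from 0 to 120 min. Stopped with acetonitrile, centrifuged, supernatant dried under nitrogen and reconstituted in 0.2% formic acid water/methanol 75/25. Measured by UPLC-MS/MS as % remaining. Procaine was the positive control.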

[2] = Inhibition of sheep brain tubulin polymerization assessed as reduction in rate of microtubule assembly by DAPI-fluorescence based assay; parameters: species or system Ovis aries
Procedure, shortened: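 Sheep brain tubulin purified by two assembly–disassembly cycles, about 10 µM in buffer at pH 6.6 with MgCl2, EGTA and 1 mm GTP. Assembly followed continuously at 37 °C by DAPI fluorescence. IC50 is the concentration halving the maximum assembly rate versus no compound. Reference compounds run the same day. Average of three experiments.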

K-562R = assay: Antiproliferative activity against human K562R cells after 72 hrs by resazurin-based fluorescence assay; assay type: functional, cell-based
Procedure, shortened: (§1)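 CellTiter-Blue viability. Cells plated at 5 × 10^3 per well and cultured 24 h, then given compound in DMSO (under 0.1%) for 72 h. Resazurin added for 2 h, fluorescence read at ex 560/em 590 nm. […] Run in triplicate. U87-MG grown in DMEM (4.5 g/L glucose, 10% FCS, 1% glutamine). K562, K562R (doxorubicin-resistant), A549 and MCF7 grown in RPMI 1640 (10% FCS, 1% glutamine). All kept at 37 °C, 5% CO2.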

MCF7 = assay: Antiproliferative activity against human MCF7 cells after 72 hrs by resazurin-based fluorescence assay; assay type: functional, cell-based; settings: MCF7, 72 h; procedure, shortened: as §1
U-87 MG [3] = assay: Antiproliferative activity against human U87 cells after 72 hrs by resazurin-based fluorescence assay; assay type: functional, cell-based, U-87MG ATCC; procedure, shortened: as §1
A549 [4] = assay: Antiproliferative activity against human A549 cells after 72 hrs by resazurin-based fluorescence assay; assay type: functional, cell-based; settings: A549, 72 h
[5] = Increase in PGF2alpha-induced contractile response in isolated Wistar rat aorta rings at 10 uM after 10 mins; assay type: tissue-based
Procedure, shortened: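 Rat aortic rings 2–3 mm in PSS at 37°C, 95% O₂/5% CO₂, pH 7.4, isometric tension at 2 g resting force. Rings were kept if K60 contraction was ≥1.5 g and ACh (10 µM) relaxation ≥15%. Compound (10 µM) or DMSO 0.1% was given for 10 min, then cumulative PGF2α 1 nM–30 µM. Hill fits gave pD2 and Emax as % of K60. N = 6.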

[6] = Metabolic stability in human liver microsomes at 5 uM preincubated for 5 mins followed NADPH addition measured after 120 mins by UPLC-MS/MS analysis; assay type: ADME, microsome; settings: read-out: Stability
K562 = assay: Antiproliferative activity against human K562 cells after 72 hrs by resazurin-based fluorescence assay; assay type: functional, cell-based; settings: K562, 72 h; procedure, shortened: as §1
[7] = Intrinsic clearance in human liver microsomes at 5 uM preincubated for 5 mins followed by NADPH addition measured after 45 mins by UPLC-MS/MS analysis; assay type: ADME, microsome; settings: read-out: CLH
HCT-116 [8] = assay: Antiproliferative activity against human HCT116 cells after 72 hrs by resazurin-based fluorescence assay; assay type: functional, cell-based; settings: HCT-116, 72 h
[9] = Induction of basal contraction tone in isolated Wistar rat aorta rings at 10 uM after 10 mins in presence K60 solution (reference value: 0.2 +/- 0.2%); assay type: tissue-based
[10] = Metabolic stability in human liver microsomes at 5 uM after 120 mins in absence of NADPH by UPLC-MS/MS analysis; assay type: ADME, microsome; settings: read-out: Stability
PBL [11] = assay: Cytotoxicity against human PBL cells assessed as reduction in cell viability after 72 hrs by MTS assay; assay type: cell-based
Procedure, shortened: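 PBMCs from healthy donors were isolated on a Ficoll gradient and cultured overnight at 37°C in RPMI-1640 with 10% FCS. Non-adherent cells were set at 5 × 10⁵/mL with PHA 2.5 µg/mL (proliferating) or without it (quiescent). Serial dilutions 0.001–25 µM final (10 mM DMSO stocks) were applied for 72 h at 37°C, and viability was read by MTS.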

PBL [12] = assay: Cytotoxicity against human PBL cells assessed as reduction in cell proliferation after 72 hrs by MTS assay
A549 [13] = assay: Potency index, ratio of combretastatin A-4 IC50 to compound IC50 for antiproliferative activity against human A549 cells; assay type: functional
Tubulin (Homo sapiens) [14] = biological target: T1, Tubulin (Homo sapiens) (UniProt P68371+Q9H4B7+P0DPH7+P68366+Q13509+Q71U36+P04350+Q3ZCM7+P07437+P68363+Q9BQE3+Q6PEY2+Q13885+Q9BVA1+Q9BUF5); assay: Inhibition of tubulin polymerization in human U87MG cells assessed as multinucleation at 10 nM after 24 hrs by Hoechst-33258 staining based inverted microscopy; assay type: cell-based
Procedure, shortened: (§2)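 U87-MG on chamber slides, 24 h with 5 or 10 nM, control 0.1% DMSO. Fixed in 2% paraformaldehyde, permeabilized with 0.25% Triton X-100, blocked with BSA/goat serum. Stained with mouse anti-β-tubulin overnight at 4°C, then Alexa 647 anti-mouse plus Hoechst 33258 for 2 h, then Alexa 488 phalloidin for F-actin. Imaged on an inverted microscope with a 60X oil objective.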

Tubulin (Homo sapiens) [15] = biological target: T1, Tubulin (Homo sapiens); assay: Inhibition of tubulin polymerization in human U87MG cells assessed as shrinkage of microtubule spindles at 10 nM after 24 hrs by Hoechst-33258 staining based inverted microscopy; assay type: cell-based; procedure, shortened: as §2
Tubulin (Homo sapiens) [16] = biological target: T1, Tubulin (Homo sapiens); assay: Inhibition of tubulin polymerization in human U87MG cells assessed as formation of disorganized microtubule network at 5 nM after 24 hrs by Hoechst-33258 staining based inverted microscopy; assay type: cell-based; procedure, shortened: as §2
HCT-116 [17] = assay: Cell cycle arrest in human HCT116 cells assessed as accumulation at G2/M phase at 20 nM after 24 hrs by propidium iodide staining based flow cytometry; assay type: functional
Procedure, shortened: (§3)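 Exponentially growing HCT116 (RPMI 1640) or U87-MG (DMEM, 4.5 g/L glucose) cells, each medium with 10% FCS and 1% glutamine, treated 24 h at 20 nM in DMSO, with a DMSO control. DNA content measured by propidium iodide staining and flow cytometry.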

U-87 MG [18] = assay: Cell cycle arrest in human U87MG cells assessed as accumulation at G2/M phase at 20 nM after 24 hrs by propidium iodide staining based flow cytometry; assay type: functional; settings: U-87MG ATCC; procedure, shortened: as §3
Tubulin (Homo sapiens) [19] = biological target: T1, Tubulin (Homo sapiens); assay: Inhibition of tubulin polymerization in human U87MG cells assessed as formation of disorganized actin network at 10 nM after 24 hrs by Hoechst-33258 staining based inverted microscopy; assay type: cell-based; procedure, shortened: as §2

SMILES: C=C(c1ccc(OC)c(N)c1)c1cc(OC)c(OC)c(OC)c1
remaining at 2 h, 5 µM [1]: 94%
IC50 [2]: 2200 nM
IC50 (K-562R): 2 nM
IC50 (MCF7): 2.9 nM
IC50 (U-87 MG [3]): 9 nM
IC50 (A549 [4]): 7 nM
pD2 [5]: 5.79
remaining at 2 h, 5 µM [6]: 11.6%
IC50 (K562): 5 nM
microsomal CLint at 5 µM [7]: 46 µL/min/mg
IC50 (HCT-116 [8]): 2 nM
Activity [9]: 1.6%
remaining at 2 h, 5 µM [10]: 6%

SMILES: C=C(c1cc(OC)cc(OC)c1)c1ccc(OC(F)(F)F)c([N+](=O)[O-])c1
IC50 (HCT-116 [8]): > 10000 nM

SMILES: COc1cc(C(C)c2ccc(OC(F)(F)F)c(N)c2)cc(OC)c1OC (stereo not given)
IC50 (HCT-116 [8]): 3000 nM

SMILES: C=C(c1cc(OC)c(OC)c(OC)c1)c1ccc(OC(F)(F)F)c([N+](=O)[O-])c1
IC50 (HCT-116 [8]): 4000 nM

SMILES: C=C(c1ccc(OC)c(F)c1)c1cc(OC)c(OC)c(OC)c1
IC50 [2]: 4000 nM
IC50 (K-562R): 2 nM
IC50 (MCF7): 1 nM
IC50 (U-87 MG [3]): 8 nM
IC50 (A549 [4]): 8 nM
IC50 (K562): 6 nM
IC50 (HCT-116 [8]): 7 nM

SMILES: COc1cc(C(C)c2ccc(OC(F)(F)F)c(F)c2)cc(OC)c1OC (stereo not given)
IC50 (HCT-116 [8]): 5000 nM

SMILES: C=C(c1ccc(OC(F)(F)F)cc1)c1cc(OC)c(OC)c(OC)c1
IC50 (HCT-116 [8]): 5000 nM

SMILES: COc1cc(C(C)c2ccc(OC(F)(F)F)cc2)cc(OC)c1OC (stereo not given)
IC50 (HCT-116 [8]): > 10000 nM

SMILES: C=C(c1ccc(OC)c(O)c1)c1cc(OC)c(OC)c(OC)c1
IC50 [2]: 2000 nM
IC50 (K-562R): 2.2 nM
IC50 (MCF7): 8 nM
IC50 (U-87 MG [3]): 8 nM
IC50 (A549 [4]): 20 nM

SMILES: COc1ccc(/C=C\c2cc(OC)c(OC)c(OC)c2)cc1O [COMBRETASTATIN A4]
IC50 [2]: 2100 nM
IC50 (K-562R): 23 nM
IC50 (PBL [11]): > 10 µM
IC50 (MCF7): 8 nM
IC50 (U-87 MG [3]): 3 nM
pD2 [5]: 5.73
IC50 (PBL [12]): 0.1 to 0.5 µM
IC50 (K562): 6 nM
Activity [9]: 0.7%

SMILES: COc1ccc(C(=C(F)F)c2cc(OC)c(OC)c(OC)c2)cc1O
remaining at 2 h, 5 µM [1]: 100%
IC50 [2]: 2000 nM
IC50 (K-562R): 0.2 nM
IC50 (MCF7): 0.6 nM
IC50 (U-87 MG [3]): 0.3 nM
IC50 (A549 [4]): 2 nM
remaining at 2 h, 5 µM [6]: 5%
IC50 (K562): 2.2 nM
microsomal CLint at 5 µM [7]: 64 µL/min/mg
IC50 (HCT-116 [8]): 2 nM
remaining at 2 h, 5 µM [10]: 20%

SMILES: C=C(c1ccc(OC(F)(F)F)cc1)c1cc(OC)cc(OC)c1
IC50 (HCT-116 [8]): > 10000 nM

SMILES: C=C(c1ccc(OC(F)(F)F)cc1)c1c(OC)cc(OC)cc1OC
IC50 (HCT-116 [8]): > 10000 nM

SMILES: COc1ccc(C(C)c2cc(OC)c(OC)c(OC)c2)cc1OC(F)(F)F (stereo not given)
IC50 (HCT-116 [8]): > 10000 nM

The remaining compounds from weak to strong by IC50 (HCT-116 [8]), led by results:

IC50 (HCT-116 [8]): 2000 nM
SMILES: C=C(c1ccc(OC(F)(F)F)c(F)c1)c1cc(OC)c(OC)c(OC)c1

IC50 (HCT-116 [8]): 1500 nM
SMILES: C=C(c1ccc(OC)c(OC(F)(F)F)c1)c1cc(OC)c(OC)c(OC)c1

IC50 (HCT-116 [8]): 200 nM
SMILES: C=C(c1ccc(OC(F)(F)F)c(N)c1)c1cc(OC)c(OC)c(OC)c1

IC50 (HCT-116 [8]): 100 nM
SMILES: C=C(c1ccc(OC)c(N)c1)c1cc(F)c(F)c(F)c1

IC50 (HCT-116 [8]): 85 nM
SMILES: COc1ccc(C(C)c2cc(OC)c(OC)c(OC)c2)cc1F (stereo not given)

IC50 (HCT-116 [8]): 30 nM
SMILES: COc1ccc(C(c2cc(OC)c(OC)c(OC)c2)C(F)F)cc1O (stereo not given)

IC50 (HCT-116 [8]): 20.2 nM
SMILES: C=C(c1ccc(OC(F)F)c(N)c1)c1cc(C)nc2ccccc12

IC50 (HCT-116 [8]): 18 nM
SMILES: COc1cc(C(C)c2ccc(OC(F)F)c(N)c2)cc(OC)c1OC (stereo not given)

IC50 (HCT-116 [8]): 9.14 nM
SMILES: COc1cc(C(=C(F)F)c2ccc(OC(F)F)c(N)c2)cc(OC)c1OC

remaining at 2 h, 5 µM [1]: 100%
IC50 [2]: 400 nM
IC50 (K-562R): 0.15 nM
IC50 (MCF7): 2 nM
IC50 (U-87 MG [3]): 0.6 nM
IC50 (A549 [4]): 2.2 nM
pD2 [5]: 5.87
remaining at 2 h, 5 µM [6]: 3.3%
IC50 (K562): 4 nM
microsomal CLint at 5 µM [7]: 13.6 µL/min/mg
IC50 (HCT-116 [8]): 1 nM
Activity [9]: 2.2%
remaining at 2 h, 5 µM [10]: 9%
SMILES: C=C(c1ccc(OC(F)F)c(N)c1)c1cc(OC)c(OC)c(OC)c1
IC50 (PBL [11]): > 10 µM
IC50 (PBL [12]): > 10 µM

remaining at 2 h, 5 µM [1]: 100%
IC50 [2]: 2000 nM
IC50 (K-562R): 0.1 nM
IC50 (MCF7): 1.5 nM
inhibition (Tubulin (Homo sapiens) [14]): Active
inhibition (Tubulin (Homo sapiens) [15]): Active
IC50 (U-87 MG [3]): 0.2 nM
inhibition (Tubulin (Homo sapiens) [16]): Active
IC50 (A549 [4]): 2 nM
pD2 [5]: 5.94
inhibition (Tubulin (Homo sapiens) [19]): Active
remaining at 2 h, 5 µM [6]: 13.6%
IC50 (K562): 0.4 nM
microsomal CLint at 5 µM [7]: 43 µL/min/mg
IC50 (HCT-116 [8]): 0.9 nM
Activity [9]: 2.1%
remaining at 2 h, 5 µM [10]: < 5%
SMILES: COc1ccc(C(=C(F)F)c2cc(OC)c(OC)c(OC)c2)cc1N
IC50 (PBL [11]): > 10 µM
Ratio IC50 (A549 [13]): 90
Activity (HCT-116 [17]): Active
Activity (U-87 MG [18]): Active
IC50 (PBL [12]): > 10 µM

Reference: ChEMBL document CHEMBL4138220, “A fluorine scan of a tubulin polymerization inhibitor isocombretastatin A-4: Design, synthesis, molecular modelling, and biological evaluation” (Eur J Med Chem, 2018)
